The term IC50 denotes the concentration at which inhibition is half-maximal. In general, IC90 refers to the concentration at which the effect reaches the 90% level. Lower therefore signals greater potency.

These results are taken from ChEMBL document CHEMBL1134715, “Aryloxy substituted N-arylpiperazinones as dual inhibitors of farnesyltransferase and geranylgeranyltransferase-I” (Bioorg Med Chem Lett, 2001).

The structures appear in SMILES notation. In brackets after ≈: the same amount, converted by molar mass.

In experiment [1] the target is T1, Protein farnesyltransferase (Homo sapiens, UniProt P49354+P49356). Put plainly: In vitro inhibition against human Farnesyltransferase catalyzed by incorporation of [3H]- FPP into recombinant Ras-CVIM. The experiment is classed as protein-complex assay.
The target of experiment [2] is T2, Geranylgeranyl transferase type I (Homo sapiens, UniProt P49354+P53609). Put plainly: In vitro inhibition against human Geranylgeranyl transferase type I catalyzed by incorporation of [3H]- GGPP (geranylgeranyl pyrophosphate) into biotinylated peptide corresponding to the c-terminus of human Ki-Ras. It is filed as protein-complex assay. The gist of the method:
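Human GGPTase-I transferred [3H]GGPP onto a biotinylated human Ki-Ras C-terminal peptide. Enzyme and inhibitor were preincubated 30 min with 5 mM ATP before reaction. Some values were instead run without preincubation. IC50 is the concentration halving incorporation.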

Experiment [3] addresses T1, Protein farnesyltransferase. Put plainly: Concentration required to displace 50% of a radiolabeled farnesyltransferase inhibitor from FPTase in cultured Ha-Ras transformed RAT1 cells. The experiment is classed as functional, cell-based.
The target in experiment [4] is T2, Geranylgeranyl transferase type I. The experiment is described as follows: Minimal concentration required to inhibit Rap 1a processing (prenylation) in PSN-1 cell. It is filed as functional, cell-based.
The test system of experiment [5] is Rat1. Put plainly: Inhibition of colony formation in v-H-ras-transformed RAT1 cells. It is filed as functional. To be noted: Rattus norvegicus. The gist of the method: (§1)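 Anchorage-independent growth of ras-transformed RAT1 cells in soft agar, read as colony formation. Potency is reported as IC90 for blocking colonies.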
Experiment [6] has as its system Rat1. Put plainly: Inhibition of colony formation in K-ras-transformed RAT1 cells, ranges from 0.3-1. It is filed as functional. To be noted: Rattus norvegicus. The procedure, abridged: as §1
Experiment [7] relates to Rat1. Put plainly: Percent RAT1 cell survival at 10 uM assessed by MTT viability staining. The experiment is classed as functional. To be noted: Rattus norvegicus, read-out: Survival.

For `N#Cc1ccc(Cn2cncc2CN2CCN(c3cccc(Cl)c3)C(=O)C2)cc1Oc1ccc2ccccc2c1`, the IC50 in experiment [1] is 1 nM; in experiment [2], 199 nM; in experiment [3] it was 48 nM.
Taken in the same sequence, the figures for `N#Cc1ccc(Cn2cncc2CN2CCN(c3cccc(Cl)c3)C(=O)C2)cc1Oc1ccc(OCc2ccccc2)cc1` were 32 nM, 62 nM and 311 nM.
As for `N#Cc1ccc(Cn2cncc2CN2CCN(c3cccc(Cl)c3)C(=O)C2)cc1Oc1ccccc1`, the MIC in experiment [4] was found to be 1 µM (≈ 0.498 µg/mL). Further, the IC90 in the experiment on Rat1 [5] was 300 nM; with Rat1 [6], 1000 nM. Further, the IC50 in experiment [1] stood at 7 nM; in experiment [2] it was 22 nM; in experiment [3], 110 nM. In addition, in the experiment on Rat1 [7], the viability at 10 µM was found to be 80%.
Turning to `N#Cc1cc(Cn2cncc2CN2CCN(c3cccc(Cl)c3)C(=O)C2)ccc1Oc1ccccc1`, the IC50 in experiment [1] worked out at 9 nM; in experiment [2], 809 nM.
For `N#Cc1ccc(Cn2cncc2CN2CCN(c3cccc(Cl)c3)C(=O)C2)cc1Oc1ccc2c(c1)CCCC2`, in that order: 4 nM and 290 nM.
With `N#Cc1ccc(Cn2cncc2CN2CCN(c3cccc(Cl)c3)C(=O)C2)cc1Oc1ccccc1Cl`, the MIC in experiment [4] amounted to 0.3 µM (≈ 0.16 µg/mL). In addition, the IC50 in experiment [1] turned out to be 7 nM; in experiment [2] it was 0.7 nM; in experiment [3] it was 41 nM.
As to `N#Cc1ccc(Cn2cncc2CN2CCN(c3cccc(Cl)c3)C(=O)C2)cc1` [L-778123 FREE BASE], the MIC in experiment [4] is 1 µM (≈ 0.406 µg/mL). The IC90 with Rat1 [5] turned out to be 100 nM.
For the molecule `N#Cc1ccc(Cn2cncc2CN2CCN(c3cccc(Cl)c3)C(=O)C2)cc1Oc1cccc(Cl)c1`, the IC50 worked out at 4 nM in experiment [1], 20 nM in experiment [2] and 93 nM in experiment [3].
For `N#Cc1ccc(Cn2cncc2CN2CCN(c3cccc(Cl)c3)C(=O)C2)cc1Sc1ccccc1`, in that order: 18 nM, 12 nM and 255 nM.
For the molecule `O=C1CN(Cc2cncn2Cc2cccc(Oc3ccccc3)c2)CCN1c1ccc(Cl)cc1`, the results for the IC50 in experiment [1] and in experiment [2] were 670 nM and 136 nM, respectively.
For the molecule `N#Cc1ccc(Cn2cncc2CN2CCN(c3cccc(Cl)c3)C(=O)C2)cc1Oc1ccc(Cl)cc1`, the values for the IC50 in experiment [1], in experiment [2] and in experiment [3] were 19 nM, 15 nM and 350 nM, respectively.
As to `O=C1CN(Cc2cncn2Cc2cccc(Oc3ccccc3)c2)CCN1c1ccc(C(F)(F)F)cc1`, the IC50 in experiment [1] turned out to be 5770 nM; in experiment [2], 155 nM.
Turning to `N#Cc1ccc(Cn2cncc2CN2CCN(c3cccc(Cl)c3)C(=O)C2)cc1Oc1cccc(OCCO)c1`, in experiment [4], the MIC stood at 3 µM (≈ 1.67 µg/mL). Besides, the IC50 in experiment [1] was 2.5 nM; in experiment [2] it was 1.3 nM; in experiment [3] it was 8 nM.
In the case of `N#Cc1ccc(Cn2cncc2CN2CCN(c3cccc(Cl)c3)C(=O)C2)cc1Oc1cccnc1`, the MIC in experiment [4] amounted to 1 µM (≈ 0.499 µg/mL). In addition, the IC50 in experiment [1] was determined as 11 nM; in experiment [2] it was 52 nM; in experiment [3] it was 17 nM.
For `O=C1CN(Cc2cncn2Cc2cccc(Oc3ccccc3)c2)CCN1c1cccc(Cl)c1`, the IC50 in experiment [2] was 65 nM.
